This passage reports Change, logP and pKa results from ChEMBL document CHEMBL1128240, “Studies on new acidic azoles as glucose-lowering agents in obese, diabetic db/db mice” (J Med Chem, 1995).

Activity calls are given as the source filed them. No cut-off for these calls is given here.

Data set [1] relates to Mus musculus. Put plainly: percentage change in plasma glucose concentration of drug treated mice relative to vehicle controls at 73 mg/kg (once daily perorally x 4) in groups of db/db mice compared to vehicle control. The data set is classed as functional. The following applies: route oral. Put shortly: (§1)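 Male C57BL/KsJ db/db mice (2-7 months, 35-60 g), 4 h fasted baseline tail blood on day 1; extremes excluded, randomized into groups (N = 4-6) of equal mean glucose. Dosed po as suspension in 2% Tween 80/saline on afternoons of days 1-3 (fed) and day 4 after 3 h fast. Plasma glucose (Abbott VP analyzer) 2 and 4 h post-dose, mean versus day-1 baseline; ANOVA with one-sided Dunnett's test against vehicle.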

Data set [2] concerns Mus musculus. Put plainly: percentage change in plasma glucose concentration of drug treated mice relative to vehicle controls at 100 mg/kg (once daily perorally x 4) in groups of db/db mice. The data set is classed as functional. The following applies: route oral. The method, boiled down: as §1
Data set [3] deals with Mus musculus. Put plainly: percentage change in plasma glucose concentration of drug treated mice relative to vehicle controls at 20 mg/kg (once daily perorally x 4) in groups of db/db mice; NA = not active. The data set is classed as functional, organism-based. On the set-up: dose 20 mg/kg. The method, boiled down: as §1
Data set [4] relates to Mus musculus. Put plainly: Percentage change in plasma glucose concentration of drug treated mice relative to vehicle controls at 100 mg/kg (once daily perorally x 4) in groups of db/db mice; NA = not active. The data set is classed as functional, organism-based. On the set-up: dose 100 mg/kg. The method, boiled down:
as §1

In data set [5] the test system is Mus musculus. Put plainly: percentage change in plasma glucose concentration of drug treated mice relative to vehicle controls at 100 mg/kg (once daily perorally x 4) in groups of db/db mice compared to vehicle control. It counts as functional. Conditions: route oral. The method, boiled down: as §1
A short description of data set [6]: Partition coefficient (logP). It counts as physicochemical. Conditions: octanol/water. Put shortly:
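Manual shake-flask octanol/aqueous partition. Buffer was 0.01 M K2HPO4 at pH 7.4. Sample was shaken 1 min, equilibrated 4 h, and phases separated and centrifuged. Each phase was quantified by reverse-phase C18 HPLC (acetonitrile/0.01 M […] pH 3.5, 214 nm). Average of at least two runs.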

Data set [7] relates to Mus musculus. Description: percentage change in plasma glucose concentration of drug treated mice relative to vehicle controls at 100 mg/kg (once daily perorally x 4) in groups of db/db mice; Not active. The data set is classed as functional, organism-based. Also noted: dose 100 mg/kg. The method, boiled down:
as §1

A short description of data set [8]: Dissociation constant measured by potentiometric titration (in duplicate) in 1:1 dioxane-water using a Fisher accumet pH meter model 630 and a Perkin-Elmer chart recorder model 56. It counts as physicochemical. Put shortly:
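Apparent pKa from potentiometric titration with 0.1 N NaOH in dioxane–water (1:1). Sample concentration 0.2 mM, solvent 30 mL, 25 °C, titrant flow 0.17 mL/min. Value is the average of two runs. The system was conditioned and checked in duplicate against piperazine, allantoin, barbituric acid and ciglitazone standards.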

Data set [9] has as its system Mus musculus. Description: percentage change in plasma glucose concentration of drug treated mice relative to vehicle controls at 100 mg/kg (once daily perorally x 4) in groups of db/db mice; NA= not active. The data set is classed as functional, organism-based. Also noted: dose 100 mg/kg. Put shortly:
as §1

In data set [10] the test system is Mus musculus. Description: percentage change in plasma glucose concentration of drug treated mice relative to vehicle controls at 20 mg/kg (once daily perorally x 4) in groups of db/db mice compared to vehicle control. The data set is classed as functional. Conditions: route oral. The method, boiled down: as §1
For data set [11], the system named is Mus musculus. Description: percentage change in plasma glucose concentration of drug treated mice relative to vehicle controls at 5 mg/kg (once daily perorally x 4) in groups of db/db mice; not active, generally less than -15% change. Also noted: dose 5 mg/kg. The data set is classed as functional, organism-based. Put shortly: as §1
Data set [12] relates to Mus musculus. Description: percentage change in plasma glucose concentration of drug treated mice relative to vehicle controls at 5 mg/kg (once daily perorally x 4) in groups of db/db mice. The following applies: route oral. It counts as functional. The method, boiled down:
as §1

Data set [13] has as its system Mus musculus. Description: percentage change in plasma glucose concentration of drug treated mice relative to vehicle controls at 20 mg/kg (once daily perorally x 4) in groups of db/db mice; Not active. It counts as functional, organism-based. Also noted: dose 20 mg/kg. Put shortly:
as §1

Data set [14] concerns Mus musculus. Description: Percentage change in plasma glucose concentration of drug treated mice relative to vehicle controls at 20 mg/kg (once daily perorally x 4) in groups of db/db mice; NA = not active.
Data set [15] concerns Mus musculus. Put plainly: percentage change in plasma glucose concentration of drug treated mice relative to vehicle controls at 20 mg/kg (once daily perorally x 4) in groups of db/db mice. It counts as functional. The following applies: route oral. The method, boiled down:
as §1

Data set [16] deals with Mus musculus. Description: percentage change in plasma glucose concentration of drug treated mice relative to vehicle controls at 53 mg/kg (once daily perorally x 4) in groups of db/db mice; NA = not active. The data set is classed as functional, organism-based. On the set-up: dose 53 mg/kg. Put shortly: as §1
Data set [17] concerns Mus musculus. Description: percentage change in plasma glucose concentration of drug treated mice relative to vehicle controls at 27 mg/kg (once daily perorally x 4) in groups of db/db mice; NA = not active. The data set is classed as functional, organism-based. Also noted: dose 27 mg/kg. The method, boiled down:
as §1

For the compound `Nc1n[nH]c(O)c1Cc1ccc2ccccc2c1`, the Change in the data set on Mus musculus [1] is on record as -27%.

On to `Cc1[nH]oc(=O)c1Cc1ccc2ccccc2c1`, for which the Change with Mus musculus [2] is listed as -17%.

For the compound `Cc1n[nH]c(O)c1Cc1cccc2ccccc12`, the Change result in the data set with Mus musculus [3] is “inactive”.

With `O=C(O)c1cc(-c2ccc3ccccc3c2)[nH]n1`, the Change result in the data set with Mus musculus [4] was “inactive”.

Consider `COC(=O)C(=O)/C=C(\O)c1ccc2ccccc2c1`, for which the Change with Mus musculus [5] is recorded as -37%.

Take `O=C(O)CCc1ccc2ccccc2c1`: in [6] (read-out: logP), the log partition coefficient (logP) came to 1.09. Also, the Change entry in the data set with Mus musculus [7] is “inactive”. The pKa in [8] is 6.52.

`Oc1[nH]nc(C(F)(F)F)c1Cc1ccc2c(c1)CCC(Cc1ccccc1)O2` (stereo not given): the Change result in the data set with Mus musculus [4] is “inactive”.

`C[n+]1nn(Cc2ccccc2)c([O-])c1Cc1ccc2ccccc2c1`: in the data set with Mus musculus [9], the Change result is “inactive”.

As for `Oc1cc(Cc2ccc3ccccc3c2)n[nH]1`, the Change entry in the data set on Mus musculus [4] was “inactive”.

For the compound `Oc1n[nH]c(O)c1Cc1ccc2ccccc2c1`, the Change entry in the data set with Mus musculus [4] was “inactive”.

Consider `CCCc1o[nH]c(=O)c1Cc1ccc2ccccc2c1`, for which the Change result in the data set on Mus musculus [3] was “inactive”.

Turning to `O=C(O)C(=O)/C=C(\O)c1ccc2ccccc2c1`, the Change in the data set with Mus musculus [5] is -28%.

Regarding `CCc1n[nH]c(O)c1Cc1ccc2ccccc2c1`, the Change in the data set with Mus musculus [10] was -32%; in the data set with Mus musculus [11], “Not significant”.

Consider `Oc1[nH]nc(C(F)(F)F)c1Cc1ccc2ccccc2c1`, for which the Change in the data set with Mus musculus [12] is listed as -16%.

For the compound `Oc1[nH]nc(C(F)(F)C(F)(F)F)c1Cc1ccc2ccccc2c1`, the Change entry in the data set with Mus musculus [4] is “inactive”.

Turning to `CC(C)c1n[nH]c(O)c1Cc1ccc2ccccc2c1`, the Change with Mus musculus [5] was -30.4%.

`Oc1cc(CSc2nc3ccccc3s2)n[nH]1`: the Change entry with Mus musculus [4] was “inactive”.

Consider `Oc1[nH]nc2c1CCc1sccc1-2`, for which, in the data set on Mus musculus [4], the Change entry was “inactive”.

Take `Cc1n[nH]c(O)c1Cc1ccc2ccccc2c1`: the Change with Mus musculus [10] is -31%; with Mus musculus [5] it was -42%.

As to `Oc1[nH]nc(C(F)(F)F)c1Cc1ccc2sccc2c1`, in the data set with Mus musculus [10], the Change is reported as -29%.

For the compound `Oc1[nH]nc(-c2ccccc2)c1Cc1ccc2ccccc2c1`, the Change entry in the data set on Mus musculus [4] was “inactive”.

Consider `CC1(COc2ccc(CC3SC(=O)NC3=O)cc2)CCCCC1` (stereo not given) [CIGLITAZONE], for which the logP in data set [6] was 3.61. Also, the Change in the data set on Mus musculus [5] is reported as -28%. This compound also registered a pKa in [8] of 7.8.

Take `O=C1NC(=O)C(Cc2ccc3ccccc3c2)=C1O`: the Change result with Mus musculus [13] was “inactive”.

As to `Oc1[nH]nc(C(F)(F)F)c1Cc1ccc2nccnc2c1`, in the data set on Mus musculus [10], the Change is recorded as -27%.

Consider `COCc1noc(O)c1Cc1ccc2ccccc2c1`, for which the Change result in the data set with Mus musculus [4] is “inactive”.

As to `Oc1cc(C23CC4CC(CC(C4)C2)C3)n[nH]1`, in the data set on Mus musculus [14], the Change result was “inactive”.

Regarding `Cn1nnc(O)c1Cc1ccc2ccccc2c1`, in [6] (read-out: logP), the logP came to 2.12. Further, in data set [8], the pKa was 9.11. Also, the Change result with Mus musculus [3] was “inactive”.

In the case of `Cc1c(Cc2ccc3ccccc3c2)o[nH]c1=O`, the Change result in the data set with Mus musculus [4] was “inactive”.

As for `Cc1o[nH]c(=O)c1Cc1ccc2ccccc2c1Br`, the Change entry in the data set with Mus musculus [3] is “inactive”.

Turning to `Oc1[nH]nc(C(F)(F)F)c1Cc1ccccc1`, the Change in the data set on Mus musculus [5] is -33%; in the data set on Mus musculus [15] it was -18%.

Consider `Cc1o[nH]c(=O)c1Cc1ccccc1`, for which the Change result in the data set on Mus musculus [4] is “inactive”.

`Cc1n[nH]c(O)c1Cc1nc2ccccc2o1`: the Change result with Mus musculus [16] was “inactive”.

For the compound `Oc1[nH]nc2c1CCc1ccccc1-2`, the Change entry with Mus musculus [4] is “inactive”.

Turning to `Oc1cc(CSc2nc3ccccc3s2)no1`, the Change entry with Mus musculus [4] was “inactive”.

For `COCc1n[nH]c(O)c1Cc1ccc2ccccc2c1`, the Change in the data set with Mus musculus [5] is -39%. The Change result in the data set on Mus musculus [3] was “inactive”.

Regarding `Oc1nnnn1Cc1ccc2ccccc2c1`, the Change result in the data set with Mus musculus [4] is “inactive”.

Turning to `Oc1n[nH]nc1Cc1ccc2ccccc2c1`, the Change result with Mus musculus [4] was “inactive”.

With `Cc1c(Cc2ccc3ccccc3c2)n[nH]c1O`, in the data set with Mus musculus [3], the Change entry was “inactive”.

On to `Oc1onc(-c2ccccc2)c1Cc1ccc2ccccc2c1`, for which the Change result in the data set on Mus musculus [4] was “inactive”.

Regarding `c1ccc2cc(Cc3nnn[nH]3)ccc2c1`, the logP in [6] (read-out: logP) stood at 0.72. Also, the pKa in data set [8] came out at 5.77. For the same compound, the Change result with Mus musculus [13] is “inactive”.

As for `Oc1[nH]nc(C(F)(F)F)c1Cc1ccc2c(c1)OCO2`, the Change with Mus musculus [10] was -38%.

`Cc1noc(O)c1Cc1ccc2ccccc2c1Br`: the Change entry in the data set with Mus musculus [3] was “inactive”.

For the compound `Cc1n[nH]c(O)c1Cc1ccc2c(c1)OCCO2`, in the data set on Mus musculus [10], the Change is listed as -21%.

`Oc1[nH]nc(C(F)(F)F)c1Cc1ccc2c(Br)cccc2c1`: in the data set with Mus musculus [10], the Change is reported as -22%.

Turning to `Oc1cc(CSc2ccc3ccccc3c2)no1`, the Change entry in the data set on Mus musculus [4] was “inactive”.

`O=[N+]([O-])c1ccc(-c2n[nH]c(O)c2Cc2ccc3ccccc3c2)cc1`: the Change result in the data set on Mus musculus [4] is “inactive”.

Regarding `Cc1c(O)nnn1Cc1ccc2ccccc2c1`, the Change result in the data set with Mus musculus [4] is “inactive”.

Regarding `Oc1[nH]ncc1Cc1ccc2ccccc2c1`, in the data set on Mus musculus [17], the Change entry was “inactive”.

In the case of `Cc1n[nH]c(O)c1Cc1ccc2ccccc2c1Br`, the Change in the data set on Mus musculus [15] is recorded as -20%.

On to `Cc1n[nH]c(O)c1CSc1nc2ccccc2[nH]1`, for which, in the data set with Mus musculus [9], the Change entry is “inactive”.

For the compound `Oc1c(Cc2ccc3ccccc3c2)nnn1Cc1ccccc1`, the Change entry with Mus musculus [4] was “inactive”.

Take `Cc1onc(O)c1Cc1ccc2ccccc2c1`: the Change is -25% with Mus musculus [10] and -48% with Mus musculus [5].

On to `Cc1n[nH]c(O)c1Cc1ccccc1`, for which, in the data set with Mus musculus [4], the Change entry is “inactive”.

As to `CCc1o[nH]c(=O)c1Cc1ccc2ccccc2c1`, the Change entry in the data set on Mus musculus [3] is “inactive”.

As to `NNc1n[nH]c(O)c1Cc1ccc2ccccc2c1`, the Change result with Mus musculus [4] is “inactive”.

Take `COC(=O)c1cc(-c2ccc3ccccc3c2)[nH]n1`: the Change result with Mus musculus [4] is “inactive”.

As to `Oc1[nH]nc(C(F)(F)C(F)(F)C(F)(F)F)c1Cc1ccc2ccccc2c1`, the Change entry with Mus musculus [9] was “inactive”.

The term logP denotes the decadic logarithm of the partition coefficient of the neutral form, usually between octanol and water. As a reminder, the pKa is the negative logarithm of the acid dissociation constant.
